# This is a sample that favours compounds with a hit; in the whole collection about 3.1% have one here.
# FGF22 binding: binders of recombinant human FGF22 by thermal shift. SYPRO orange fluorescence; percent of sucrose octasulfate shift, DMSO zero. activity (Tm shift, normalised), % at 9.99 µM. hit rate 1.5% among 340,000. AID 651658;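 active = mean Tm shift, scaled 0 neutral to 100 positive control, at about 1.3% or above, every replicate too, limit read from the data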
# Target sequence (Q9HCT0 whole entry, looked up): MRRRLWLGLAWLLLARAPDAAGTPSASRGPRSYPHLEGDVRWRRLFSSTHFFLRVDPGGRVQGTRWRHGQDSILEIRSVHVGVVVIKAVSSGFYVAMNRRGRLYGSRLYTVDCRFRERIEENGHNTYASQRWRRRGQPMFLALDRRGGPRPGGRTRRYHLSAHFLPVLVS
# PGC1a acetyl inh: lowers PGC1a acetylation signal in U2OS cells; hit rate 0.17% among 350,000; AlphaScreen anti-acetyl-lysine; with virally co-expressed GCN5 acetyltransferase; inhibition, % at 15.6 µM; AID 651687;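 active = every replicate shows inhibition of at least 40%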
# HIV Env fusion: inhibitors of HIV Env-mediated cell fusion. HeLa-JRFL Env/CEM21 cell fusion, luciferase. inhibition, % at 12.3 µM. hit rate 1.1% among 360,000. AID 651610;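 active = mean replicate inhibition score of at least 50 and every replicate individually at or above 50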
# EWS-Fli block: inhibitors of EWS/Fli oncoprotein transcriptional activity | A673 NR0B1-luciferase reporter, viability-normalised | inhibition, % at 12.6 µM | hit rate 0.67% among 350,000;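 active = mean inhibition of at least 50% after viability correction, with every replicate also passing that limit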;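 also: firefly luciferase signal divided by Alamar Blue viability fluorescence both relative to DMSO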
# FN deposit inh: fibronectin deposition inhibition. AH1F fibroblasts, Alexa488-fibronectin deposition fluorescence, overnight. hit rate 0.086% among 350,000. inhibition, % at 12.6 µM. AID 743247;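 active = mean inhibition across replicates of 30% or more, regardless of how many single replicates reach that level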
#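 Material – AH1F fibroblast monolayer, labelled fibronectin deposition · Reagent – labelled fibronectin 24 nM · Timing – 1 h adhesion, overnight exposure · Measured by – fluorescence at 485 nm excitation, 525 nm emission · Read-out – inhibition of fibronectin deposition signal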
# PAX8 inh HTS: inhibitors of PAX8 transcriptional activity in RMG-I cells | RMG-I TPO-luciferase reporter, SteadyGlo, 24 h | inhibition, % at 12.6 µM | hit rate 1.2% among 360,000 | AID 652154;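 active = mean replicate inhibition at least 60% with every replicate also reaching 60%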;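 also: luciferase light reporting Pax8 driven TPO promoter activity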
# Hits are given with their value; - = inactive; ? = inconclusive; . = not tested or not shown; [ ] = dose if it differs, or a comment.
SMILES,FGF22 binding,PGC1a acetyl inh,HIV Env fusion,EWS-Fli block,FN deposit inh,PAX8 inh HTS
COc1ccc(C(=O)Nc2ccc(OCC(F)(F)C(F)F)c(C(F)(F)F)c2)cc1OC,.,-,.,.,.,.
COc1ccc([Si](C)(C)[C@@H]2[C@@H](CCn3cc(CCO)nn3)O[C@]3(C(=O)N(c4ccccc4)c4ccccc43)[C@H]2C)cc1,-,-,-,-,.,.
Cc1cc(=O)oc2cc(OC(C)C(=O)NCC3CCCO3)ccc12 (centres undefined),44,-,-,-,-,-
CCN(Cc1ccncc1)C(=O)c1ccc2c(c1)S(=O)(=O)c1ccccc1C2=O,-,-,-,-,39,-
O=C(N[C@H](Cc1ccccc1)C(=O)N1CCN(Cc2ccccn2)CC1)[C@H]1O[C@@H](n2ccc(=O)[nH]c2=O)[C@H](O)[C@@H]1O,-,.,?,-,-,-
COC(=O)c1cc(OC)c(OC)cc1NC(=O)c1ccccc1,.,-,.,.,.,.
O=C(NC1CCCCC1)[C@H]1[C@H](CO)[C@H]2Cn3c(cccc3=O)[C@H]2N1CC1CCCC1,.,-,.,-,-,.
CC=Cc1ccc2n(c1=O)C[C@H]1[C@H](CO)[C@@H](C(=O)NCCOC)[C@@H]2N1Cc1ccccc1 (mixture of isomers),-,-,.,-,.,-
O=C(C[C@H]1CC[C@@H]2[C@H](COC[C@H](O)CN2CCC(F)(F)F)O1)NCC1CCCCC1,-,-,-,-,-,-
COc1ccc(NC(=O)C2CCN(c3cc(-c4ccccc4)nc4ncnn34)CC2)cc1OC,.,.,60,.,-,.
Cc1ccc(N2C(=O)N3[C@H](c4ccc(Br)cc4)[C@@H]4C(=O)N(C(C)(C)C)C(=O)[C@@H]4[C@]3(C)C2=O)cc1,-,-,-,-,-,-
CC1CC(C)C[N+](=C2C=C(N3CCCC3)CC(C)(C)C2)C1 (centres undefined),-,.,-,-,-,75
CCOc1ccc(N2CC(C(=O)Nc3ccc(S(=O)(=O)NCC4CCCO4)cc3)CC2=O)cc1 (centres undefined),-,56.2,-,-,-,-
CC(OC(=O)c1ccc(S(=O)(=O)N(C)c2ccccc2)cc1)C(=O)NCCC1=CCCCC1 (centres undefined),-,.,-,-,-,-
C[C@@H]1CN([C@@H](C)CO)C(=O)Cc2cc(NC(=O)Nc3ccc(F)cc3)ccc2O[C@H]1CN(C)CC1CCCCC1,-,.,-,-,.,82
CC1C(=O)N(Cc2ccc([N+](=O)[O-])cc2)c2ccccc2N1C(=O)c1c(F)cccc1F (centres undefined),-,-,77.9,-,-,-
COC(=O)[C@@H](CC(C)C)N(Cc1ccccc1)S(=O)(=O)N(Cc1ccccc1)[C@@H](CC(C)C)C(=O)OC,-,.,85,-,-,-
O=C(Nc1ccc(F)cc1)c1sc2cc(C(F)(F)F)cnc2c1-c1cccs1,.,114,.,.,.,.
Cc1ccc(S(=O)(=O)Nc2ccc3c(c2)C(=O)N([C@@H](C)CO)C[C@@H](C)[C@H](CN(C)Cc2ccc(C(F)(F)F)cc2)OCCCC[C@@H](C)O3)cc1,-,-,107.8[16.7 µM],-,-,107.6
COCCCNc1c2c(nc3ccccc13)CCC2,44,-,-,-,-,-
C[C@H](CO)N1C[C@H](C)[C@H](CN(C)S(=O)(=O)c2ccc(F)cc2)OCCCC[C@H](C)Oc2ccc(NS(C)(=O)=O)cc2C1=O,-,-,-,-,.,-
C[C@H]1CN([C@@H](C)CO)C(=O)c2cc(C#Cc3ccncc3)cnc2O[C@H]1CN(C)C(=O)c1ccccc1F,-,-,-,-,-,-
CNC[C@@H]1OCCCC[C@@H](C)Oc2ccc(NC(=O)C3CCCCC3)cc2C(=O)N([C@H](C)CO)C[C@@H]1C,-,-,-,-,.,-
C[C@@H]1CCCCO[C@@H](CN(C)C(=O)Nc2ccccc2)[C@H](C)CN([C@@H](C)CO)C(=O)c2cc(NC(=O)c3ccncc3)ccc2O1,.,-,-,-,-,-
FC(F)C(F)(F)Oc1cccc(Nc2nccn3c(-c4cc(C(F)(F)F)cc(C(F)(F)F)c4)cnc23)c1,-,.,-,-,-,-
SMILES,FGF22 binding,PGC1a acetyl inh,HIV Env fusion,EWS-Fli block,FN deposit inh,PAX8 inh HTS
COc1ccc(S(=O)(=O)N[C@@H]2C=C[C@@H](CC(=O)NCCc3ccncc3)O[C@H]2CO)cc1,-,-,.,.,-,.
C[C@H](CO)N1C[C@H](C)[C@@H](CN(C)S(C)(=O)=O)OCCCC[C@H](C)Oc2ccc(NS(=O)(=O)c3ccccc3)cc2C1=O,-,-,-,-,.,-
CCSC1=C(C#N)C(c2ccc(Cl)cc2)C2=C(CCCC2=O)N1 (centres undefined),.,-,57.8,.,-,.
CC(C)(CO)CNC(=O)CCc1nnc(CCCc2ccccc2)o1,43,.,-,-,-,-
C[C@@H]1CN([C@@H](C)CO)C(=O)c2cc(NC(=O)Nc3cccc4ccccc34)ccc2O[C@@H](C)CCCCO[C@H]1CN(C)Cc1ccc2c(c1)OCO2,-,-,-,77,.,-
Cc1ccc(-c2nnc(SCC(=O)Nc3ccccc3N3CCOCC3)o2)cc1,.,-,-,.,.,-
CC(NC(=O)COC(=O)c1cc(Cl)nc(Cl)c1)c1ccccc1 (centres undefined),43,.,-,-,-,-
C[C@@H]1CCCCO[C@@H](CN(C)S(=O)(=O)c2ccc(Cl)cc2)[C@H](C)CN([C@H](C)CO)C(=O)c2cc(NC(=O)Nc3ccc(C(F)(F)F)cc3)ccc2O1,-,-,-,-,-,70
CC1CCCN(C(=O)COc2ccc(NC(=O)c3cccs3)cc2)C1 (centres undefined),44,-,-,-,-,-
O=C(C1CCCC1)N1CC2(C1)[C@H](c1ccccc1)[C@H](CO)N2CC1CCCC1,.,-,.,-,-,.
COc1cccc(S(=O)(=O)N2CC3(CN(C(=O)Nc4cccc(F)c4)[C@@H](CO)c4[nH]c5cc(OC)ccc5c43)C2)c1,-,.,93[16.7 µM],-,.,.
C[C@@H]1CN([C@H](C)CO)S(=O)(=O)c2ccc(C3=CCCC3)cc2O[C@H]1CN(C)C(=O)c1ccncc1,-,-,-,-,.,-
COc1ccc2c(c1)/C(=C/c1cc(OC)c(OC)c(OC)c1)C(=O)N2,-,-,-,63.4,-,-
C[C@H](CO)N1C[C@H](C)[C@H](CN(C)C(=O)C2CCC2)Oc2cc(-c3ccccc3)ccc2S1(=O)=O,.,-,-,-,.,.
COc1ccc(Oc2ccc(/C=N/NC(=O)c3cccnc3)cc2[N+](=O)[O-])cc1,43,.,-,-,-,-
CS(=O)(=O)N1[C@H](C#N)[C@H](c2ccc(-c3ccccc3F)cc2)[C@@H]1CO,-,-,-,-,-,-
O=[N+]([O-])c1ccc(CN2CCN(c3ccc([N+](=O)[O-])cc3)CC2)cc1,-,.,-,-,-,-
CN(C)CCCNC(=O)C[C@H]1C[C@H](C(=O)N2CCCCC2)[C@@]2(CCc3ccccc3)c3[nH]c4ccc(Cl)cc4c3CCN2C1=O,-,-,-,62.9,-,-
Cc1ccc(S(=O)(=O)Nc2ccc3c(c2)C(=O)N([C@@H](C)CO)C[C@H](C)[C@H](CN(C)S(=O)(=O)c2ccc(Cl)cc2)OCCCC[C@@H](C)O3)cc1,-,-,-,-,-,-
O=c1c(Cl)c(Cl)cnn1Cc1nnc(-c2ccccc2Br)o1,-,.,-,-,39,98
Cc1ccc(N2CCN(C(=O)c3[nH]c(C(F)(F)F)nc3-c3ccccc3)CC2)cc1,-,-,-,-,-,-

# High-throughput results deposited in PubChem by Broad Institute.
